According to ChEMBL document CHEMBL5154735, “Interaction of A3 adenosine receptor ligands with the human multidrug transporter ABCG2” (Eur J Med Chem, 2022):
Values belong to the molecule of their own block, whether it stands above or below them.

Tests used:
[1] = target: T1, Broad substrate specificity ATP-binding cassette transporter ABCG2 (Homo sapiens, UniProt Q9UNQ0); assay: Inhibition of human ABCG2 in human R5 cells assessed as inhibition of mitoxantrone efflux measured by flow cytometric analysis; type: cell-based
T1 sequence (Q9UNQ0 whole entry): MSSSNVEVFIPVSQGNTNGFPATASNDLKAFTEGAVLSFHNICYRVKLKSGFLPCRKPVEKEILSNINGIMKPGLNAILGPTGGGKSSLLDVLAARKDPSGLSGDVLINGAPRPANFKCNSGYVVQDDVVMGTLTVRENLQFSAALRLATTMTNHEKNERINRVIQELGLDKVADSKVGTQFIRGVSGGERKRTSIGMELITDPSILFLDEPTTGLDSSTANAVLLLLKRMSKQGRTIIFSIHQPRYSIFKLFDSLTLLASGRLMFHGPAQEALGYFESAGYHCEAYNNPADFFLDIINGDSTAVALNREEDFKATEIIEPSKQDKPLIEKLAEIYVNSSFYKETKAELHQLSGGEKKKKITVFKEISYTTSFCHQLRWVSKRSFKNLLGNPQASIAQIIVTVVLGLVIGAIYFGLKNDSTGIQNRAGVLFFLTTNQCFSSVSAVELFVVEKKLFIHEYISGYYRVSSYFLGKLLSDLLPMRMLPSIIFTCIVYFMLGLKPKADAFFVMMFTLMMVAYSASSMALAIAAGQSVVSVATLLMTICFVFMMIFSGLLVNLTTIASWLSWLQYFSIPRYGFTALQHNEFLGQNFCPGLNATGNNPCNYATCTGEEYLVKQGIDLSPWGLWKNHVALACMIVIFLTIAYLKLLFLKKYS
Procedure, shortened: (§1)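 HEK293 cells transfected with full-length ABCG2 (R-5) or empty pcDNA vector, grown in MEM with 10% FBS and 2 mg/ml G418. Cells incubated in IMDM with 5% FBS, 5 μM mitoxantrone (final) ± compound, 37°C for 45 min. Washed in cold IMDM, resuspended in cold PBS with 1% BSA, read by flow cytometry.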

[2] = target: T1, Broad substrate specificity ATP-binding cassette transporter ABCG2; assay: Activation of human ABCG2-mediated ATPase activity preincubated for 2 mins followed by ATP addition and measured after 20 mins by colorimetric assay
Procedure, shortened: (§2)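 Total membrane vesicles from High-Five insect cells expressing human ABCG2 (hypotonic lysis, differential centrifugation), 10 μg protein/tube, in MES-Tris pH 6.8 buffer with KCl, MgCl2, NaN3, EGTA, ouabain, DTT. Compound in DMSO added ± sodium orthovanadate (0.3 mM), DMSO control. Preincubated 2 min at 37°C, then 5 mM ATP, 20 min. SDS stop, Pi measured colorimetrically. Three independent experiments in duplicate, mean ± SE.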

[3] = target: T2, ABCG2 (Homo sapiens, UniProt Q9UNQ0); assay: Activation of human ABCG2-mediated ATPase activity preincubated for 2 mins followed by ATP addition at 100 nM and measured after 20 mins by colorimetric assay relative to control; conditions: read-out: Activity; procedure, shortened: as §2
T2 sequence (Q9UNQ0 whole entry): T1 sequence (Q9UNQ0 whole entry)

[4] = target: T3, Adenosine receptor A3 (Homo sapiens, UniProt P0DMS8); assay: Binding affinity towards human adenosine A3 receptor
T3 sequence (P0DMS8 whole entry): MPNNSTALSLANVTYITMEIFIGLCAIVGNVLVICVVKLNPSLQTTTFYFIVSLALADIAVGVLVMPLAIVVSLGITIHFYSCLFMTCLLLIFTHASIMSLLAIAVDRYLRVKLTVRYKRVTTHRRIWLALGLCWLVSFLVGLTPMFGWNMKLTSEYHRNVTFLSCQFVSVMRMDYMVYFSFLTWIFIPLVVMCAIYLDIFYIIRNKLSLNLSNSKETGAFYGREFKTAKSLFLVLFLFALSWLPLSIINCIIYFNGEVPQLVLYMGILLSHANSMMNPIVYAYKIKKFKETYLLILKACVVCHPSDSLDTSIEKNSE

[5] = target: T2, ABCG2; assay: Inhibition of human ABCG2 in human R5 cells assessed as inhibition of mitoxantrone efflux at 10 uM measured by flow cytometric analysis relative to control; type: cell-based; conditions: probe mitoxantrone; procedure, shortened: as §1
[6] = target: T4, Adenosine receptor A3 (Mus musculus, UniProt Q61618); assay: Binding affinity towards mouse adenosine A3 receptor
T4 sequence (Q61618 whole entry): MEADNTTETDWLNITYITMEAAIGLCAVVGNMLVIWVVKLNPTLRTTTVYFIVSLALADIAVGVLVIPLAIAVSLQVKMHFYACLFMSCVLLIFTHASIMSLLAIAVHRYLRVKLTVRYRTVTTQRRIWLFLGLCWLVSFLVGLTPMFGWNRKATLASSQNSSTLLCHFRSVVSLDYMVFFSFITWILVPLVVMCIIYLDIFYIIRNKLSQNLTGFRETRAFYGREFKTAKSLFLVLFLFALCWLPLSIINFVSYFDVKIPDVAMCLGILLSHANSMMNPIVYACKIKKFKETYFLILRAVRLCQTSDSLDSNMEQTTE

[7] = target: T2, ABCG2; assay: Activation of human ABCG2-mediated ATPase activity preincubated for 2 mins followed by ATP addition at 10 uM and measured after 20 mins by colorimetric assay relative to control; conditions: read-out: Activity; procedure, shortened: as §2
[8] = target: T2, ABCG2; assay: Effect on human ABCG2 transporter preincubated for 2 mins followed by ATP addition assessed as basal ATPase activity at 2.5 uM and measured after 20 mins by colorimetric assay relative to control; conditions: read-out: Activity; procedure, shortened: as §2
[9] = target: T2, ABCG2; assay: Effect on human ABCG2 transporter preincubated for 2 mins followed by ATP addition assessed as basal ATPase activity at 10 uM and measured after 20 mins by colorimetric assay relative to control; conditions: read-out: Activity; procedure, shortened: as §2
[10] = target: T2, ABCG2; assay: Activation of human ABCG2-mediated ATPase activity preincubated for 2 mins followed by ATP addition at 2.5 uM and measured after 20 mins by colorimetric assay relative to control; conditions: read-out: Activity; procedure, shortened: as §2
[11] = target: T2, ABCG2; assay: Inhibition of human ABCG2-mediated ATPase activity preincubated for 2 mins followed by ATP addition at 2.5 uM and measured after 20 mins by colorimetric assay relative to control; procedure, shortened: as §2
[12] = target: T2, ABCG2; assay: Inhibition of human ABCG2-mediated ATPase activity preincubated for 2 mins followed by ATP addition at 10 uM and measured after 20 mins by colorimetric assay relative to control; procedure, shortened: as §2
[13] = target: T1, Broad substrate specificity ATP-binding cassette transporter ABCG2; assay: Inhibition of human ABCG2-mediated ATPase activity preincubated for 2 mins followed by ATP addition and measured after 20 mins by colorimetric assay; procedure, shortened: as §2
[14] = target: T2, ABCG2; assay: Activation of human ABCG2-mediated ATPase activity preincubated for 2 mins followed by ATP addition at 0.5 uM and measured after 20 mins by colorimetric assay relative to control; conditions: read-out: Activity; procedure, shortened: as §2
[15] = target: T2, ABCG2; assay: Activation of human ABCG2-mediated ATPase activity preincubated for 2 mins followed by ATP addition at 5 uM and measured after 20 mins by colorimetric assay relative to control; conditions: read-out: Activity; procedure, shortened: as §2

Structure (SMILES): COc1cc(CCNC2=NC(C#Cc3ccc(Cl)s3)=NC3=NC=NC32)ccc1O (stereo not given)
- IC50 [1]: 4980 nM
- EC50 [2]: 13.2 nM
- activity at 20 min, 0.1 µM [3]: 111%
- Ki [4]: 6820 nM
- inhibition at 10 µM [5]: 110%

Structure (SMILES): CCOC(=O)C12CC1[C@@H](n1ccc3c(NCCc4ccccc4)nc(C#Cc4ccccc4)nc31)[C@H](O)[C@@H]2O (single isomer, unassigned)
- Ki [6]: > 10000 nM
- IC50 [1]: 440 nM
- EC50 [2]: 13.2 nM
- activity at 20 min, 0.1 µM [3]: 77.3%
- inhibition at 10 µM [5]: 92.6%

Structure (SMILES): CNC(=O)C12CC1[C@@H](n1cnc3cnc(C#Cc4ccc(F)c(F)c4)nc31)[C@H](O)[C@@H]2O (single isomer, unassigned)
- activity at 20 min, 10 µM [7]: 64.2%
- activity at 20 min, 2.5 µM [8]: ≤ 30%

Structure (SMILES): CNC(=O)C12CC1[C@@H](n1cnc3c(NCc4cccc(Cl)c4)nc(C#Cc4cccc(Cl)c4)nc31)[C@H](O)[C@@H]2O (single isomer, unassigned)
- activity at 20 min, 10 µM [9]: ≤ 30%
- activity at 20 min, 2.5 µM [10]: 49.3%

Structure (SMILES): CNC(=O)C12CC1[C@@H](n1cnc3c(NCc4cccc(Cl)c4)nc(C#Cc4ccccc4)nc31)[C@H](O)[C@@H]2O (single isomer, unassigned)
- activity at 20 min, 10 µM [9]: ≤ 30%
- activity at 20 min, 2.5 µM [10]: 51.3%

Structure (SMILES): CNC(=O)C12CC1[C@@H](n1cnc3c(NC4CC4c4ccc(F)c(F)c4)nc(C#Cc4cccc(F)c4)nc31)[C@H](O)[C@@H]2O (single isomer, unassigned)
- EC50 [2]: 16 nM
- activity at 20 min, 10 µM [7]: 46.7%
- activity at 20 min, 2.5 µM [10]: 111%
- inhibition at 10 µM [5]: 100%

Structure (SMILES): CCOC(=O)C12CC1[C@@H](n1ccc3c(NCCCc4ccc(OC)c(O)c4)nc(C#Cc4ccc(Cl)s4)nc31)[C@H](O)[C@@H]2O (single isomer, unassigned)
- IC50 [1]: 600 nM
- EC50 [2]: 24.3 nM
- activity at 20 min, 0.1 µM [3]: 74.2%
- Ki [4]: ≥ 99 nM
- inhibition at 10 µM [5]: 109%

Structure (SMILES): CNC(=O)C12CC1[C@@H](n1cnc3c(C)nc(C#Cc4ccc(F)c(F)c4)nc31)[C@H](O)[C@@H]2O (single isomer, unassigned)
- activity at 20 min, 10 µM [7]: 72.6%
- activity at 20 min, 2.5 µM [10]: 49.6%
- Ki [4]: ≥ 99 nM

Continued, in another order:

- activity at 20 min, 10 µM [9]: ≤ 30%
- activity at 20 min, 2.5 µM [8]: ≤ 30%
Structure (SMILES): OCC12CC1[C@@H](n1cnc3c(NCc4cccc(-n5cc(-c6ccc(F)c(F)c6)nn5)c4)nc(C#Cc4ccc(F)cc4)nc31)[C@H](O)[C@@H]2O (single isomer, unassigned)

- inhibition at 20 min, 2.5 µM [11]: 54.4%
- inhibition at 20 min, 10 µM [12]: 74.7%
- IC50 [13]: 2590 nM
Structure (SMILES): CNC(=O)C12CC1[C@@H](n1cnc3c(NCc4cccc(-n5cc(-c6ccc(F)c(F)c6)nn5)c4)nc(C#Cc4ccc(F)cc4)nc31)[C@H](O)[C@@H]2O (single isomer, unassigned)
- inhibition at 10 µM [5]: 102%

- inhibition at 20 min, 2.5 µM [11]: 43.5%
- IC50 [13]: 2570 nM
Structure (SMILES): CNC(=O)C12CC1[C@@H](n1cnc3c(NCc4cccc(-n5cc(-c6ccc(F)c(F)c6)nn5)c4)nc(C#Cc4ccc(F)c(F)c4)nc31)[C@H](O)[C@@H]2O (single isomer, unassigned)
- inhibition at 10 µM [5]: 92.5%

- inhibition at 20 min, 10 µM [12]: 44.5%
- activity at 20 min, 2.5 µM [8]: ≤ 30%
Structure (SMILES): CNC(=O)C12CC1[C@@H](n1cnc3c(NCc4cccc(-n5cc(-c6ccc(F)c(F)c6)nn5)c4)nc(C#Cc4ccc(C(F)(F)F)cc4)nc31)[C@H](O)[C@@H]2O (single isomer, unassigned)

- activity at 20 min, 10 µM [9]: ≤ 30%
- activity at 20 min, 2.5 µM [8]: ≤ 30%
Structure (SMILES): OCC12CC1[C@@H](n1cnc3c(NCc4cccc(-n5cc(-c6ccc(F)c(F)c6)nn5)c4)nc(C#Cc4ccc(F)c(F)c4)nc31)[C@H](O)[C@@H]2O (single isomer, unassigned)

- inhibition at 20 min, 2.5 µM [11]: 44.7%
- inhibition at 20 min, 10 µM [12]: 49.4%
Structure (SMILES): CNC(=O)C12CC1[C@@H](n1cnc3c(NCc4cccc(-n5cc(-c6ccc(F)c(F)c6)nn5)c4)nc(C#Cc4cc(F)cc(F)c4)nc31)[C@H](O)[C@@H]2O (single isomer, unassigned)

- EC50 [2]: 80 nM
- activity at 20 min, 0.5 µM [14]: 74.4%
- activity at 20 min, 5 µM [15]: 56.8%
Structure (SMILES): CNC(=O)C12CC1[C@@H](n1cnc3c(NCc4cccc(Cl)c4)nc(C#Cc4ccc(F)c(F)c4)nc31)[C@H](O)[C@@H]2O (single isomer, unassigned)
- inhibition at 10 µM [5]: 99.2%

- activity at 20 min, 10 µM [7]: 49.3%
- activity at 20 min, 2.5 µM [10]: 60.3%
Structure (SMILES): CNC(=O)C12CC1[C@@H](n1cnc3c(NCc4cccc(Cl)c4)nc(C#Cc4ccc(F)cc4)nc31)[C@H](O)[C@@H]2O (single isomer, unassigned)

- inhibition at 20 min, 10 µM [12]: 57.1%
- activity at 20 min, 2.5 µM [8]: ≤ 30%
Structure (SMILES): CNC(=O)C12CC1[C@@H](n1cnc3c(NCc4cccc(-n5cc(-c6ccc(F)c(F)c6)nn5)c4)nc(C#Cc4ccc(F)cc4F)nc31)[C@H](O)[C@@H]2O (single isomer, unassigned)

- inhibition at 20 min, 2.5 µM [11]: 38.9%
- inhibition at 20 min, 10 µM [12]: 48.9%
- IC50 [13]: 4010 nM
Structure (SMILES): CNC(=O)C12CC1[C@@H](n1cnc3c(NCc4cccc(-n5cc(-c6ccc(F)c(F)c6)nn5)c4)nc(C#Cc4cc(F)c(F)c(F)c4)nc31)[C@H](O)[C@@H]2O (single isomer, unassigned)
- inhibition at 10 µM [5]: 105%
